Measurements from PMC5776435 (Iranian Journal of Basic Medical Sciences, 2018).
Converted amounts (≈) assume the structure as drawn.

How the values were obtained:
HepG2 cells = experiment: MTT assay, cytotoxicity on HepG2 cells; type: cell-based, human
How it was run: (§1)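 Cells were grown in RPMI 1640 with 10% FBS and penicillin/streptomycin at 37 °C, 5% CO2, and seeded for 24 hr. They were exposed 6 hr to peptide (1.25–100 µg/ml for IC50; 10 µg/ml for viability). MTT (5 mg/ml stock in PBS) was then added for 4 hr at 37 °C, formazan dissolved in DMSO for 30 min, and A570 read. 5-Fluorouracil served as positive control and DMSO as blank. Triplicates were run; IC50 is the mean ± SD of three experiments.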

HT-29 cells = experiment: MTT assay, cytotoxicity on HT-29 cells; type: cell-based, human
How it was run: as §1

[1] = MTT assay, 10 µg/ml of each peptide, 6 hr, control = 100

O=c1[nH]cc(F)c(=O)[nH]1 [5-Fluorouracil]
IC50 (HepG2 cells; Homo sapiens, HepG2, 6 h, read-out: IC50 cell line HepG2): 3.16 µg/mL (≈ 24.3 µM) | Viability percentage (HepG2), MTT assay (HepG2 cells; [1]): 3.22% | IC50 (HT-29 cells; Homo sapiens, HT-29, 6 h, read-out: IC50 cell line HT-29): 6.08 µg/mL (≈ 46.7 µM) | Viability percentage (HT-29), MTT assay (HT-29 cells; [1]): 9.28%
